From ChEMBL document CHEMBL3804820, “2-hydroxyisoquinoline-1,3(2H,4H)-diones (HIDs) as human immunodeficiency virus type 1 integrase inhibitors: Influence of the alkylcarboxamide substitution of position 4” (Eur J Med Chem, 2016)
pEC50, pIC50: −log10 of the molar value.

Assays:
[1] = molecular target: T1, Human immunodeficiency virus type 1 integrase (Human immunodeficiency virus 1, UniProt Q7ZJM1); assay: Inhibition of HIV1 integrase strand transfer activity using 5'[digoxigenin]-GACCCTTTTAGTCAGTGTGGAAAATCTCTAGCA-3' as substrate incubated for 1 hr by ELISA
T1 sequence (Q7ZJM1 whole entry): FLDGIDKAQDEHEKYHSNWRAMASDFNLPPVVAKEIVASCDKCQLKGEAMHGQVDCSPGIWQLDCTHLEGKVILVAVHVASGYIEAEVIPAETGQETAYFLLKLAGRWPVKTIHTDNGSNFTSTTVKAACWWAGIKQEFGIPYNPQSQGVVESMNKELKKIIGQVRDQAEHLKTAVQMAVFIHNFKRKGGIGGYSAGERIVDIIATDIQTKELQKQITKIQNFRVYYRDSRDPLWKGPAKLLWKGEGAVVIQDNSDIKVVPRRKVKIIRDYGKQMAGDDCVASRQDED
Method in brief: (§1)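 ELISA with a 3'-biotin oligo and a 5'-digoxigenin partner oligo. Overall assay uses the full complementary oligo; strand transfer uses a precleaved oligo lacking the 3'-GT. Integrase at 160 nM final, annealed oligos 7 nM, in 10 mM MgCl2, 5 mM DTT, 20 mM HEPES pH 7.5, 0.5% PEG, 15% DMSO. Run 1 h at 37 °C, products denatured with NaOH, detected on avidin plates.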

[2] = Cytotoxicity against human MT4 cells assessed as reduction in cell viability by MTT assay; format: cell-based
Method in brief: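 MT-4 cell viability was measured by MTT reduction, run in parallel with the antiviral assay using 5-fold serial compound dilutions. CC50 is the concentration reducing viability by 50%.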

[3] = molecular target: T1, Human immunodeficiency virus type 1 integrase; assay: Inhibition of HIV1 integrase using 3'-biotin-labelled and 5'-digoxigenin-labelled oligonucleotide substrate incubated for 1 hr by ELISA; method in brief: as §1
[4] = Therapeutic index, ratio of CC50 for human MT4 cells to EC50 for HIV1 3B infected in human MT4 cells; format: cell-based; details: read-out: Ratio CC50/EC50
Method in brief: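 Ratio of CC50 to EC50. Both were determined in parallel by MTT in MT-4 cells, with the EC50 measured against HIV-1 IIIB cytopathic effect.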

[5] = tested on: Human immunodeficiency virus 1; assay: Antiviral activity against HIV1 3B infected in human MT4 cells assessed as reduction in virus-induced cytopathic effect by MTT assay; format: functional, organism-based; details: Human immunodeficiency virus 1, 3B
Method in brief: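 MT-4 cells infected with 100-300 CCID50 of HIV-1 IIIB, in the presence of 5-fold serial dilutions of compound. Cytopathic effect read by MTT reduction to formazan, measured spectrophotometrically. EC50 is the concentration giving 50% protection against virus-induced CPE.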

[6] = Inhibition of recombinant HIV1 reverse transcriptase RNase H activity using calf thymus ssDNA-[3H]-RNA as template/primer incubated for 10 mins; parameters: species or system Human immunodeficiency virus 1
Method in brief: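 Recombinant HIV-1 RT (4.5 pmol) preincubated with compound 10 min at 37 °C. Then reacted 10 min at 37 °C with [3H]-RNA/calf thymus DNA hybrid (20,000 cpm) in 50 mM Tris-HCl pH 8.0, 10 mM DTT, 6 mM MgCl2, 80 mM KCl. Stopped with cold TCA/pyrophosphate; released radioactivity taken by subtraction from undigested control.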

[7] = tested on: Human immunodeficiency virus 1; assay: Antiviral activity against HIV1 3B infected in human MT4 cells at 50 to 100 times antiviral EC50 added 1 to 25 hrs post infection assessed as time required for loss of inhibition of viral replication measured at 30 hrs post infection by p24 ELISA method; format: functional
[8] = tested on: Human immunodeficiency virus 1; assay: Selectivity ratio of EC50 for raltegravir resistant HIV1 harboring integrase G140S/Q148H double mutant infected in human MT4 cells to EC50 for wild type HIV1 3B infected in human MT4 cells; format: functional
Method in brief: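 MT-4 cells were infected with 100–300 CCID₅₀ of virus stock (titrated in MT-4 cells) in the presence of 5-fold serial drug dilutions. EC₅₀ is the concentration giving 50% protection against virus-induced cytopathic effect, read by MTT reduction (MT-4/MTT assay). The value is the fold-change in EC₅₀ for each mutant strain relative to the wild-type HIV-1 strain.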

pIC50 [1] | pIC50 [3] | pIC50 [6] | Structure (SMILES) | CC50 [2] | selectivity ratio [4] | pEC50 [5] | Time [7] | Ratio EC50 [8]
5.30 | 5.35 |  | CC(C)NC(=O)C1C(=O)N(O)C(=O)c2ccccc21 (stereo unspecified) | 162 µM | 5.4 | 4.52 |  | 
5.18 | 5.18 |  | CCCCCCCCCNC(=O)C1C(=O)N(O)C(=O)c2ccccc21 (stereo unspecified) | 88.5 µM | 3 | 4.54 |  | 
5.47 | 6.15 |  | O=C(NC1CCCCC1)C1C(=O)N(O)C(=O)c2ccccc21 (stereo unspecified) | > 250 µM | > 3 | 4.10 |  | 
5.35 | 5.35 |  | CC(C)(C)NC(=O)C1C(=O)N(O)C(=O)c2ccccc21 (stereo unspecified) | 142 µM |  | < 3.85 |  | 
5.04 | 5.04 |  | CCCCCCCCNC(=O)C1C(=O)N(O)C(=O)c2ccccc21 (stereo unspecified) | 98.5 µM | 3.5 | 4.55 |  | 
5.70 | 5.74 |  | CCCNC(=O)C1C(=O)N(O)C(=O)c2ccccc21 (stereo unspecified) | 131 µM | 4.7 | 4.55 |  | 
5.98 | 6.07 | 4.63 | CCCCCCCNC(=O)C1C(=O)N(O)C(=O)c2ccccc21 (stereo unspecified) | 110 µM | 3.4 | 4.49 |  | 
 |  |  | CC(C)c1nc(CN(C)C(=O)N[C@H](C(=O)N[C@@H](Cc2ccccc2)C[C@H](O)[C@H](Cc2ccccc2)NC(=O)OCc2cncs2)C(C)C)cs1 [RITONAVIR] |  |  |  | 25 h | 
5.06 | 5.06 |  | CCCCN(C)C(=O)C1C(=O)N(O)C(=O)c2ccccc21 (stereo unspecified) | 63.8 µM |  | < 4.20 |  | 
 |  |  | Cc1cn([C@H]2C[C@H](N=[N+]=[N-])[C@@H](CO)O2)c(=O)[nH]c1=O [ZIDOVUDINE] |  |  |  | 4 h | 
3.69 | 3.91 |  | CCN(CC)C(=O)C1C(=O)N(O)C(=O)c2ccccc21 (stereo unspecified) | 28 µM |  | < 4.55 |  | 
 |  |  | C[C@@H]1CCO[C@H]2Cn3cc(C(=O)NCc4ccc(F)cc4F)c(=O)c(O)c3C(=O)N12 [DOLUTEGRAVIR] |  |  |  |  | 5
5.04 | 5.09 |  | O=C(C1C(=O)N(O)C(=O)c2ccccc21)N1CCCCC1 (stereo unspecified) | 120 µM |  | < 3.92 |  | 
5.40 | 5.67 |  | O=C(NC1CC1)C1C(=O)N(O)C(=O)c2ccccc21 (stereo unspecified) | > 250 µM | > 6 | 4.37 |  | 
5.44 | 5.87 |  | O=C(NC1CCCC1)C1C(=O)N(O)C(=O)c2ccccc21 (stereo unspecified) | > 250 µM | > 4 | 4.21 |  | 
6.32 | 6.18 | 4.82 | CCCCNC(=O)C1C(=O)N(O)C(=O)c2ccccc21 (stereo unspecified) | 128 µM | 14 | 5.04 |  | 
6.28 | 6.19 |  | CCCCCNC(=O)C1C(=O)N(O)C(=O)c2ccccc21 (stereo unspecified) | 130 µM | 12.1 | 4.97 |  | 
